Source: publication PMC9359741 (Clinical Cancer Research, 2022)
Where “and” joins values, the source holds several entries; their conditions need not be identical. Equal entries are not always repeated.

Assays:
Type in all cases: in vivo, human
[1] = Phase 1b plasma pharmacokinetics of ARRY-382 and metabolites; conditions: for RAUC (accumulation ratio), geometric mean (geometric %CV) / Ctrough, geometric mean (geometric %CV) / RCmax (accumulation ratio), geometric mean (geometric %CV) / AUC(0-t) / Cmax / Tmax: Phase 1b; for AUC / AUC(0-t) / Cmax / Tmax: human, plasma, oral; for AUC(0-t): AUClast; for AUC(0-t) / Cmax: geometric mean (geometric %CV); for Tmax: median (range)
Method in brief: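 Blood was collected for plasma test compound and its N-oxide, N-desmethyl and sulfate metabolites. Trough samples were taken ≤120 min before the oral dose on cycle 1 day 15 and day 1 of cycles 3–6. Doses were 200–400 mg QD in Phase 1b and 300 mg QD in Phase 2. Non-compartmental parameters were estimated per patient in the PK set, reported as geometric mean (geometric %CV) and Tmax as median (range).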

CSF-1R = assay: Phase 2 pharmacodynamic biomarkers; conditions: cycle 1 day 15 compared with cycle 1 day 1
Method in brief: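 Blood was drawn for serum CSF-1 and CTX, plus serum osteoprotegerin and non-classical monocytes in Phase 2. Urine was collected for NTX. Samples were taken pre-dose on cycle 1 days 1, 8 and 15, on day 1 of later cycles and at discontinuation. Mean change on cycle 1 day 15 versus cycle 1 day 1 was summarized descriptively, with outliers excluded.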

[2] = test system: pancreatic ductal adenocarcinoma (PDA); assay: Phase 2 efficacy
Method in brief: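 Oral test compound 300 mg QD plus anti-PD-1 antibody 200 mg IV Q3W. PD-1/PD-L1 IR cohort: progression on anti-PD-1/PD-L1 (RECIST or irRC). prOVCA cohort: progression ≤6 months after ≥4 platinum cycles. PDA cohort: ≥1 prior systemic line. Investigator assessed best response per RECIST v1.1 and irRC. ORR used confirmed responses with Clopper–Pearson 95% CI; all dosed patients. Screening tissue was profiled for MSI/MMR, TMB and gene expression.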

[3] = Cycle 2 day 1, ARRY-382 200 mg, n = 4
[4] = Cycle 2 day 1, ARRY-382 300 mg, n = 4
[5] = Cycle 2 day 1, ARRY-382 400 mg, n = 3
[6] = 200 mg, Cycle 1 day 1, ARRY-382 200 mg, n = 6
[7] = 200 mg, Cycle 2 day 1, ARRY-382 200 mg, n = 4
[8] = 300 mg, Cycle 1 day 1, ARRY-382 300 mg, n = 6
[9] = 300 mg, Cycle 2 day 1, ARRY-382 300 mg, n = 4
[10] = 400 mg, Cycle 1 day 1, ARRY-382 400 mg, n = 7
[11] = 400 mg, Cycle 2 day 1, ARRY-382 400 mg, n = 3

## Cc1cccc(Cn2nc(C3CC3)c3c(NC(=O)c4cnc5cc(OCCN6CCN(C)CC6)ccn45)cccc32)n1 [ARRY-382]
[1]; Cycle 2 day 1, ARRY-382 200 mg, n = 3
  RAUC (accumulation ratio), geometric mean (geometric %CV): 3.03 (47.9)
[1]; [3]
  Ctrough, geometric mean (geometric %CV): 576 (59.5) ng/mL
  RCmax (accumulation ratio), geometric mean (geometric %CV): 2.53 (48.2)
[1]; Cycle 2 day 1, ARRY-382 300 mg, n = 2
  RAUC (accumulation ratio), geometric mean (geometric %CV): 1.92 (NC)
[1]; [4]
  Ctrough, geometric mean (geometric %CV): 667 (27.7) ng/mL
  RCmax (accumulation ratio), geometric mean (geometric %CV): 2.51 (95.7)
[1]; Cycle 2 day 1, ARRY-382 400 mg, n = 2
  RAUC (accumulation ratio), geometric mean (geometric %CV): 3.52 (NC)
[1]; [5]
  Ctrough, geometric mean (geometric %CV): 627 (126) ng/mL
  RCmax (accumulation ratio), geometric mean (geometric %CV): 2.28 (54.2)
[1]; 200 mg
  AUC: 22800 ng·h/mL
[1]; [6]
  AUC(0-t): 3720 ng·h/mL
  Cmax: 773 ng/mL
  Tmax: 2 h
[1]; [7]
  AUC(0-t): 22800 ng·h/mL
  Cmax: 1560 ng/mL
  Tmax: 2 h
[1]; 300 mg
  AUC: 30600 ng·h/mL
[1]; [8]
  AUC(0-t): 4890 ng·h/mL
  Cmax: 995 ng/mL
  Tmax: 4.01 h
[1]; [9]
  AUC(0-t): 30600 ng·h/mL
  Cmax: 2260 ng/mL
  Tmax: 4.18 h
[1]; 400 mg
  AUC: 30800 ng·h/mL
[1]; [10]
  AUC(0-t): 6790 ng·h/mL
  Cmax: 1330 ng/mL
  Tmax: 4.07 h
[1]; [11]
  AUC(0-t): 30800 ng·h/mL
  Cmax: 2560 ng/mL
  Tmax: 1.98 h
CSF-1R
  Change in mean CTX or NTX: no significant changes
[2]; PDA
  Median OS: 2.2 (95% CI, 1.5–4.9) months
  Median PFS: 1.4 (95% CI, 0.9–2.8) months
  Median irPFS per irRC: 1.3 (95% CI, 0.9–2.7) months
[2]; PDA cohort, 1 patient (MSI-Stable, TMB-Low, PD-L1 negative)
  DOR of confirmed PR: 2.4 months
[2]; PDA, N = 27
  Best overall response: CR: 0 (0.0) n (%)
  Best overall response: NE: 14 (51.9) n (%)
  Best overall response: PD: 7 (25.9%) n (%) and 7 (25.9) n (%)
  Best overall response: PR: 1 (3.7) n (%)
  Best overall response: SD: 5 (18.5) n (%)
  Immune-related best overall response: CR: 0 (0.0) n (%)
  Immune-related best overall response: NE: 19 (70.4) n (%)
  Immune-related best overall response: PD: 0 (0.0) n (%)
  Immune-related best overall response: PR: 1 (3.7) n (%)
  Immune-related best overall response: SD: 7 (25.9) n (%)
[2]; confirmed, PDA, N = 27
  ORR, % (95% CI): 3.7 (0.1–19.0) %
  ir-ORR, % (95% CI): 3.7 (0.1–19.0) %
